High-throughput results deposited in PubChem by several laboratories.
Rev-erbA mod = Rev-erb alpha (human) modulation; Rev-erbα–FITC-DNA binding, fluorescence polarization, 90 min; activity, % at 10 µM; 0.79% of 370,000 active;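 active = activity above about 14%, limit read from the data; passing the limit was not always enough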;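 note: 0% = DMSO wells with 35 nM protein and 100% = DMSO wells with 750 nM protein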
NR2E3 ag-1 = NR2E3 (human) agonism. 0.12% of 320,000 active. Q9Y5X4. inhibition of corepressor binding, % at 4.78 µM. AID 2300. GST-NR2E3/biotin-RetCOR TR-FRET, 1536-well;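 active = percent inhibition above the cutoff of mean plus 3 SD of all tested compounds, set per screening campaign, cut at about 20% in these data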;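 note: 0% = DMSO wells and 100% = biotin wells as full block of FRET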
Target sequence (Q9Y5X4 whole entry, looked up): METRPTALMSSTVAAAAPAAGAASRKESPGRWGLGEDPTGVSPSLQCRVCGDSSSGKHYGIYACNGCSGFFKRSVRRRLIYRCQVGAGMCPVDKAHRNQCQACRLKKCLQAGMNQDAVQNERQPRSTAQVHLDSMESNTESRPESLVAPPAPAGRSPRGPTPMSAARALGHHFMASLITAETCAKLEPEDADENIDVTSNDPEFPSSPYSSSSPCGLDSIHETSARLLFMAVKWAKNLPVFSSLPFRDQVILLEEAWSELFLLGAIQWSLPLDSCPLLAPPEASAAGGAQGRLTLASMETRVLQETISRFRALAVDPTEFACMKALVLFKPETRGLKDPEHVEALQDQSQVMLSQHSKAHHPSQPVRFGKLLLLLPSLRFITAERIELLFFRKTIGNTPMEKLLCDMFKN
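Material: NR2E3–RetCOR corepressor complex / Amount: 1.35 nM GST-NR2E3 / Medium: Tris pH 7.5 / Compound: single nominal compound dose of 4.8 µM / Incubation: 5 h at 4 °C / Technique: TR-FRET, Eu(K)-anti-GST donor, streptavidin-D2 acceptor, ex 340, em 617/671 nm / Read-out basis: percent loss of FRET ratio relative to control wells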
SKN-1 inh = C. elegans SKN-1 inhibition; inhibition, % at 21.8 µM; 0.49% of 360,000 active; AID 624304; C. elegans VP596 Pgst-4::GFP/RFP ratio, acrylamide-induced, 24 h;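 active = interference check ratio from 0.5 to 1.5 plus GFP to RFP signal ratio inhibition reaching or exceeding a fixed threshold, cut at about 30% in these data, passing the limit was not always enough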
NR2E3 ag-2 = activates human NR2E3 receptor. Q9Y5X4. CHO-S Gal4-NCOR/VP16-NR2E3 two-hybrid, luciferase. inhibition of corepressor binding, % at 3.98 µM. 0.35% of 360,000 active;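 active = inhibition above the mean of all tested compounds plus 3 SD, cut at about 70% in these data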;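 note: 0% = DMSO with NR2E3 transfected cells and 100% = cells lacking NR2E3 construct; higher means lower luciferase signal from less NR2E3 corepressor binding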
MT1-MMP act inh = MT1-MMP (human) activation inhibition; HT1080 RFP-PRO-GFP cells, GFP/RFP ratio fluorescence, overnight; percent of plate control window, DMSO zero; 0.061% of 360,000 active; GFP/RFP ratio change, % at 20 µM; P50281;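 active = GFP/RFP ratio change of at least 30% with cell ATP level not reduced by more than half and red fluorescence within 50% of control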
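Material – HT1080 RFP-PRO-GFP cells · Control set – DMSO wells and RFP-L50D-GFP cells · Incubation – overnight cell settling, then overnight compound exposure, 37 °C, 5% CO2 · Compound dosing – single-point 20 µM compound, 1% DMSO · Read-out – GFP/RFP fluorescence ratio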
PG9 binder = small molecules binding HIV-1 gp120 antibody PG9 | inhibition, % at 6.7 µM | 0.43% of 360,000 active | TR-FRET gp120-PG9 antibody binding; in the data active = inhibition above about 8.5%
PG9 binder conf = confirmation of small molecules binding HIV-1 gp120 antibody PG9; shares compounds with PG9 binder; TR-FRET PG9 antibody binding, biochemical; inhibition, % at 6.7 µM; 90% of 1,500 active; AID 651571; in the data active = inhibition above about 9%
PGV04 Ab binding = counter-screen for PG9 binders: binding control antibody PGV04; shares compounds with PG9 binder; TR-FRET PGV04 antibody-gp120 binding, biochemical; inhibition, % at 6.7 µM; 95% of 1,500 active; AID 651604; in the data active = inhibition above about 9.5%
PG9 bind DR = small molecules binding HIV-1 gp120 antibody PG9. shares compounds with PG9 binder. TR-FRET PG9 antibody-gp120 binding inhibition. IC50, µM. 95 tested, under 10 active. AID 651848; in the data active = IC50 below about 10 µM
PGV04 DR counter = counter-screen for PG9 binders: binding to control antibody PGV04 | shares compounds with PG9 binder | TR-FRET binding to control antibody PGV04 | IC50, µM | 20% of 95 active
PG126 binding DR = PG126 binding, dose response counter-screen | shares compounds with PG9 binder | TR-FRET binding to antibody PG126, counterscreen | IC50, µM | 20% of 95 active | AID 651939
Starred values were filed as active, the others as inactive; i = inactive; . = no result shown. Rows were chosen to be rich in hits. Some 1.9% of all compounds tested hit in one or more screens of this group. Cut-off read from the data, not from the text of the source, unless noted: active = IC50 below about 9 µM; inactive = the rest.

SMILES	Rev-erbA mod	NR2E3 ag-1	SKN-1 inh	NR2E3 ag-2	MT1-MMP act inh	PG9 binder	PG9 binder conf	PGV04 Ab binding	others
Cc1ccc(S(=O)(=O)CCC(=O)N(CCCN2CCOCC2)c2nc3ccccc3s2)cc1	5	-1	9	-49	-2	9.6*	7	11*
CCN1/C(=C/c2ccc3cc(C)ccc3[n+]2CC)Sc2ccc3sccc3c21	.	-6	68	25	-20	.	.	.
COC(=O)C1=C(C)N(Cc2ccc(C(F)(F)F)cc2)C(=NCC2CC2)NC1c1cccc(Cl)c1 (stereo unspecified)	1	.	.	.	.	1	.	.
O=C(Nc1ccc(F)cc1)C1CCCN(S(=O)(=O)c2ccc3[nH]c(=O)ccc3c2)C1 (stereo unspecified)	-5	5	20	-13	-5	11*	19*	29*
CCn1c2ccccc2c2cc(CN3CCN(S(=O)(=O)Cc4ccccc4)CC3)ccc21	1	-4	-2	12	-2	14*	16*	26*
CCC1(C)Cc2ccccc2-c2nc(SC)[nH]c(=O)c21 (stereo unspecified)	1	0	1	-26	-2	13*	9.4*	9	PG9 bind DR=>67;PGV04 DR counter=>67;PG126 binding DR=>67
COc1cccc(C(=O)N=c2sc3cc(S(C)(=O)=O)ccc3n2C)c1	7	-56	5	-67	2	39*	46*	60*
COc1cccc(N2C(=NC(=O)c3ccccc3)SC3CS(=O)(=O)CC32)c1 (stereo unspecified)	9	3	9	-27	-2	11*	10*	14*
CCC[C@H]1[C@@H](NC(=S)Nc2ccccc2Cl)CC[C@@]23CCCN2C(=O)CCC[C@@H]13	1	.	.	.	.	.	.	.
CC(=O)OC1CC(C)(C)N(OC(=O)c2ccc(N)cc2)C(C)(C)C1	0	-1	-1	-23	0	29*	32*	43*
O=C(CCl)Nc1ncc(S(=O)(=O)c2ccc([N+](=O)[O-])cc2)s1	-6	.	-6	-38	1	0	.	.
O=S(=O)(c1ccccc1)N1CCN(c2cc(-c3ccccc3)nc3ncnn23)CC1	17	0	0	-1	6	-1	.	.
O=C(N[C@H](C(=O)N1CCC[C@H]1C(=O)NC1CCCC1)C1CCCCC1)c1cccs1	-1	.	.	.	.	-1	.	.
Cc1cc(N2C(=O)C(O)=C(C(=O)c3ccc(C)o3)C2c2cccc(Cl)c2)no1 (stereo unspecified)	-2	.	14	-3	4	8.7*	17*	24*
N#C/C(=C/c1ccc(Sc2nc3ccccc3[nH]2)o1)c1cccc(F)c1	-2	1	9	23	-6	3	.	.
Cc1cc2n(n1)C(c1cn(-c3ccccc3)nc1C)Nc1c(C)cccc1-2 (stereo unspecified)	10	3	-9	-5	0	15*	15*	22*
O=C1c2[nH]nc(-c3ccccc3O)c2C(c2cccc(Cl)c2)N1CC1CCCO1 (stereo unspecified)	0	2	-4	26	-2	8.6*	25*	19*	PG9 bind DR=>67;PGV04 DR counter=>67;PG126 binding DR=>67
Cc1cc(C)c2c(=O)[nH]c(SCC(=O)c3ccc(C(C)C)cc3)nc2n1	-4	0	-13	13	12	32*	59*	76*
O=C(N[C@H](C(=O)N1CCC[C@H]1C(=O)NC1CCCC1)C1CCCCC1)c1ccc(Cl)cc1Cl	4	.	.	.	.	0	.	.
O=C(CCCCn1c(=O)[nH]c2ccsc2c1=O)NCc1ccc2c(c1)OCO2	4	1	14	0	-1	0	.	.
Cc1ccccc1NC(=O)C1CCN(c2cc(-c3ccccc3)nc3ncnn23)CC1	7	-1	-5	2	4	8.8*	17*	27*
O=C(O)CCCC(=O)N1CCN(c2nc(-c3ccccc3Cl)c3cc(Br)ccc3n2)CC1	-4	2	29	-30	13	17*	23*	34*
O=C1C2C3C=CC(C3)C2C(=O)N1c1ccc(-c2nc(-c3ccccc3)nc3ccccc23)cc1 (stereo unspecified)	-8	.	.	.	.	0	.	.
COc1cccc(NC(=O)c2cnc(SCC(=O)NCc3ccc4c(c3)OCO4)n(C)c2=O)c1	7	0	-5	-10	4	26*	30*	43*
O=C(Nc1ccc(Cl)cc1Cl)c1ccc(-c2ccccc2)cc1	1	3	6	15	-1	11*	33*	49*
SMILES	Rev-erbA mod	NR2E3 ag-1	SKN-1 inh	NR2E3 ag-2	MT1-MMP act inh	PG9 binder	PG9 binder conf	PGV04 Ab binding	others
Cc1ccc(-c2nn3c(C)nnc3s2)cc1NC(=O)c1ccc(-c2cccc(Cl)c2)o1	-8	.	14	5	-14	-2	.	.
CCOc1ccc(S(=O)(=O)Nc2nc3ccccc3nc2Cl)cc1	-2	3	-8	5	7	4	.	.
NC(=O)C1CCN(c2ccc(S(=O)(=O)N3CCC(Cc4ccccc4)CC3)cn2)CC1	1	1	12	-21	0	14*	24*	34*
CCCCNC(=S)N/N=C/c1cccc(OCC)c1O	1	1	-9	-7	3	1	.	.
O=C(Cn1ccc2ccccc2c1=O)NCC1COc2ccccc2O1 (stereo unspecified)	-1	0	11	-4	3	17*	21*	27*
O=C(Cn1c2ccccc2c(=O)c2cc([N+](=O)[O-])ccc21)Nc1ccccc1Cl	9	-3	10	-49	-2	12*	16*	18*
Cc1ccc(Oc2cccc3c2S(=O)(=O)N([C@H](C)c2ccccc2)C[C@@H](COCc2ccccc2)O3)cc1	-3	.	.	.	.	-1	.	.
CC(=O)O[C@]1(C(C)=O)CCC2C3C=C(C)C4=CC(=O)CCC4(C)C3CCC21C (stereo partly specified)	-4	.	.	.	.	.	.	.
C=CCn1c(SCc2ccc(C#N)cc2)nnc1-c1ccco1	-3	.	.	.	.	.	.	.
COc1ccc2sc(-c3ccc(S(C)(=O)=O)cc3)c(-c3ccc4c(c3)OCCO4)c2c1	13	.	-9	12	-10	-1	.	.
COC(=O)c1cc(-c2ccc(F)c(Cl)c2)c(=O)n2c1CCC2	-6	.	.	.	.	.	.	.
COC(=O)c1cc2oc3ccccc3c2n1CC(=O)N1CCCc2ccccc21	9	4	3	1	-6	12*	12*	20*
COC(=O)c1cc(-c2cccc([N+](=O)[O-])c2)c2c(=O)[nH]c(=O)n(C)c2n1	-3	2	11	22	-3	-2	.	.
